# From ChEMBL document CHEMBL1148479, “Antineoplastic agents. 520. Isolation and structure of irciniastatins A and B from the Indo-Pacific marine sponge Ircinia ramosa” (2004)
# Experiments:
# Type in all cases: functional
# MCF7 = assay: Compound was tested for cancer cell line growth inhibition against human breast (MCF-7) cell line
# How it was run: (§1)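 NCI sulforhodamine B protocol. Cells in 5% fetal bovine serum/RPMI1640 are seeded in 96-well plates and incubated 24 h, then exposed to serial compound dilutions for 48 h. Cells are fixed with trichloroacetic acid, stained with SRB and read by microplate reader. GI50 is the concentration giving a 50% reduction in net protein increase, calculated from optical density.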
# HUVEC = assay: Compound was tested for cancer cell line growth inhibition against human umbilical vein endothelial cells
# Cryptococcus neoformans = assay: Compound was tested for minimum inhibitory concentration against Cryptococcus neoformans ATCC 90112
# How it was run: (§2)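 Standard broth microdilution susceptibility method. The fungal test follows the M27-A yeast reference standard. MIC is the lowest concentration that inhibits all visible growth of the organism (optically clear wells).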
# KM-20L2 = assay: Compound was tested for cancer cell line growth inhibition against human colon (KM20L2) cell line; how it was run: as §1
# P388 = assay: Compound was tested for cancer cell line growth inhibition against murine P388 leukemia cell line; conditions: Mus musculus
# How it was run: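 Murine P388 leukemia cells are grown in 10% horse serum/Fisher medium for 24 h, then incubated 48 h with serial compound dilutions. Cells are counted on a particle counter, and ED50 for growth inhibition is calculated from the counts.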
# Neisseria gonorrhoeae = assay: Compound was tested for minimum inhibitory concentration against Neisseria gonorrhoeae ATCC 49226; how it was run: as §2
# SF-268 = assay: Compound was tested for cancer cell line growth inhibition against human central nervous system (SF268) cell line; how it was run: as §1
# NCI-H460 = assay: Compound was tested for cancer cell line growth inhibition against lung cancer cells (NCI-H460); conditions: Homo sapiens; how it was run: as §1
# BXPC-3 = assay: Compound was tested for cancer cell line growth inhibition against human pancreas (BXPC-3) cell line; how it was run: as §1
# DU-145 = assay: Compound was tested for cancer cell line growth inhibition against human prostate (DU-145) cell line; how it was run: as §1
structure (smiles),measurement,setting,value
C=C(C)CC(OC)[C@H](O)C(=O)N[C@@H](OC)[C@@H]1C[C@@H](O)C(C)(C)[C@@H](C[C@H](O)[C@@H](C)[C@H]2Cc3c(C)c(O)cc(O)c3C(=O)O2)O1 (stereo not given in full) [IRCINIASTATIN A],GI50,MCF7,0.66 ng/mL
same,GI50,HUVEC,< 0.5 ng/mL
same,MIC,Cryptococcus neoformans,16000 ng/mL
same,GI50,KM-20L2,2.1 ng/mL
same,GI50,P388,6 ng/mL
same,MIC,Neisseria gonorrhoeae,64000 ng/mL
same,GI50,SF-268,1.2 ng/mL
same,GI50,NCI-H460,0.73 ng/mL
same,GI50,BXPC-3,0.5 ng/mL
same,GI50,DU-145,1.6 ng/mL
